The source of these data is ChEMBL document CHEMBL4219253, “Positive Modulators of the N-Methyl-d-aspartate Receptor: Structure-Activity Relationship Study of Steroidal 3-Hemiesters” (J Med Chem, 2018).

In test [1] the target is T1, Glutamate NMDA receptor; Grin1/Grin2b (Rattus norvegicus) (UniProt P35439+Q00960). Description: Positive allosteric modulation of recombinant rat GluN1alpha/GluN2B receptor expressed in HEK293 cells assessed as potentiation of glutamate-induced current response at 100 uM at holding potential -60mV by whole cell voltage clamp method relative to control. Format: cell-based. The gist of the method:
(§1)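 HEK293 cells transfected with GluN1-1a, the GluN2 subunit and GFP. Whole-cell voltage clamp at -60 mV, series resistance <10 MΩ, 80-90% compensation, room temperature (21–25 °C). Compound is co-applied with 1 µM glutamate by multibarrel fast perfusion (exchange ~10 ms). DMSO is held at 1% in all test and control solutions. Readout is % potentiation of the glutamate-evoked current.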

Test [2] has as its target Glutamate NMDA receptor; Grin1/Grin2b (Rattus norvegicus, UniProt P35439+Q00960). Kind of test: Positive allosteric modulation of recombinant rat GluN1alpha/GluN2B receptor expressed in HEK293 cells assessed as potentiation of glutamate-induced current response at holding potential -60mV by whole cell voltage clamp method. It counts as cell-based. In a few lines: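 HEK293 cells transfected with GluN1-1a, GluN2A, 2B, 2C or 2D and GFP cDNA. Whole-cell voltage clamp at -60 mV, 21–25 °C, series resistance <10 MΩ compensated 80–90%. Compound co-applied with 1 µM glutamate by fast multibarrel perfusion. DMSO 1% in all solutions. At least four cells per point.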

Test [3] deals with T2, Glutamate NMDA receptor; Grin1/Grin2a (Rattus norvegicus) (UniProt P35439+Q00959). Kind of test: Positive allosteric modulation of recombinant rat GluN1alpha/GluN2A receptor expressed in HEK293 cells assessed as potentiation of glutamate-induced current response at 1 to 30 uM at holding potential -60mV by whole cell voltage clamp method relative to control. It counts as cell-based. In a few lines:
(§2)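 HEK293 cells transfected with GluN1-1a, GluN2A, 2B, 2C or 2D and GFP cDNA. Whole-cell voltage clamp at -60 mV, 21–25 °C, series resistance <10 MΩ compensated 80–90%. Compound co-applied with 1 µM glutamate by fast multibarrel perfusion. DMSO 1% in all solutions. […] At least four cells per point.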

For test [4], the target named is T1, Glutamate NMDA receptor; Grin1/Grin2b (Rattus norvegicus). Description: Positive allosteric modulation of recombinant rat GluN1alpha/GluN2B receptor expressed in HEK293 cells assessed as potentiation of glutamate-induced current response at 30 uM at holding potential -60mV pretreated with cells followed by 1 mM glutamate addition by whole cell voltage clamp method relative to control. Format: cell-based. The gist of the method:
(§3)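 HEK293 cells expressing GluN1-1a/GluN2B, whole-cell voltage clamp at -60 mV, 21–25 °C. Compound at 30 µM was given in one of three ways: co-applied with 1 µM glutamate, co-applied with 1 mM glutamate, or pre-applied before 1 mM glutamate. Delivery by fast perfusion, DMSO 1% throughout. Potentiation relative to the control glutamate response.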

Test [5] has the same target. Description: Positive allosteric modulation of recombinant rat GluN1alpha/GluN2B receptor expressed in HEK293 cells assessed as potentiation of glutamate-induced current response at 30 uM at holding potential -60mV cotreated with 1 uM glutamate by whole cell voltage clamp method relative to control. Format: cell-based. The gist of the method:
as §3

The target of test [6] is T3, Ionotropic glutamate receptor NMDA 1/2D (Rattus norvegicus) (UniProt P35439+Q62645). Description: Positive allosteric modulation of recombinant rat GluN1alpha/GluN2D receptor expressed in HEK293 cells assessed as potentiation of glutamate-induced current response at 1 to 30 uM at holding potential -60mV by whole cell voltage clamp method relative to control. It counts as cell-based. The gist of the method: as §2

For test [7], the target named is T1, Glutamate NMDA receptor; Grin1/Grin2b (Rattus norvegicus). Description: Positive allosteric modulation of recombinant rat GluN1alpha/GluN2B receptor expressed in HEK293 cells assessed as potentiation of glutamate-induced current response at 30 uM at holding potential -60mV by whole cell voltage clamp method relative to control. Format: cell-based. In a few lines: as §2

Test [8] shares this target. Description: Positive allosteric modulation of recombinant rat GluN1alpha/GluN2B receptor expressed in HEK293 cells assessed as potentiation of glutamate-induced current response at 30 uM at holding potential -60mV cotreated with 1 mM glutamate by whole cell voltage clamp method relative to control. It counts as cell-based. The gist of the method: as §3
Test [9] has as its target T4, Glutamate NMDA receptor; Grin1/Grin2c (Rattus norvegicus) (UniProt P35439+Q00961). Description: Positive allosteric modulation of recombinant rat GluN1alpha/GluN2C receptor expressed in HEK293 cells assessed as potentiation of glutamate-induced current response at 1 to 30 uM at holding potential -60mV by whole cell voltage clamp method relative to control. Format: cell-based. In a few lines: as §2

The target of test [10] is Glutamate NMDA receptor; Grin1/Grin2a (Rattus norvegicus, UniProt P35439+Q00959). Description: Positive allosteric modulation of recombinant rat GluN1alpha/GluN2A receptor expressed in HEK293 cells assessed as potentiation of glutamate-induced current response at holding potential -60mV by whole cell voltage clamp method. Format: cell-based. The gist of the method:
as §2

Test [11] has as its target T1, Glutamate NMDA receptor; Grin1/Grin2b (Rattus norvegicus). Description: Positive allosteric modulation of recombinant rat GluN1alpha/GluN2B receptor expressed in HEK293 cells assessed as potentiation of glutamate-induced current response at 1 to 100 uM at holding potential -60mV by whole cell voltage clamp method relative to control. Format: cell-based. In a few lines:
as §1

Test [12] shares this target. Kind of test: Positive allosteric modulation of recombinant rat GluN1alpha/GluN2B receptor expressed in HEK293 cells assessed as potentiation of glutamate-induced current response at 1 to 30 uM at holding potential -60mV by whole cell voltage clamp method relative to control. It counts as cell-based. The gist of the method:
as §2

The target in test [13] is Glutamate NMDA receptor (Rattus norvegicus) (UniProt P35439+Q00959+Q00960+Q00961+Q62645+Q8VHN2+Q9R1M7). Kind of test: Positive allosteric modulation of NMDAR in rat hippocampal neuron assessed as potentiation of NMDA-induced current response at 30 uM by whole cell voltage clamp method relative to control. The gist of the method:
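Native NMDARs in cultured hippocampal neurons, whole-cell voltage clamp at -60 mV, 21–25 °C. Bath also held 10 µM CNQX, 10 µM bicuculline, 0.5 µM TTX. Compound co-applied with 1 µM glutamate by fast perfusion (~10 ms exchange). DMSO 1% throughout. Potentiation relative to control glutamate response.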

The target of test [14] is T3, Ionotropic glutamate receptor NMDA 1/2D (Rattus norvegicus). Description: Positive allosteric modulation of recombinant rat GluN1alpha/GluN2D receptor expressed in HEK293 cells assessed as potentiation of glutamate-induced current response at 30 uM at holding potential -60mV by whole cell voltage clamp method relative to control. Format: cell-based. In a few lines:
as §2

In test [15] the target is T4, Glutamate NMDA receptor; Grin1/Grin2c (Rattus norvegicus). Kind of test: Positive allosteric modulation of recombinant rat GluN1alpha/GluN2C receptor expressed in HEK293 cells assessed as potentiation of glutamate-induced current response at 30 uM at holding potential -60mV by whole cell voltage clamp method relative to control. Format: cell-based. In a few lines: as §2

For test [16], the species on record is Rattus norvegicus. Kind of test: Positive allosteric modulation of AMPAR in rat hippocampal neuron assessed as potentiation of AMPA-induced current response at 30 uM in presence of cyclothiazide by whole cell voltage clamp method relative to control. The gist of the method: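 Cultured hippocampal neurons, whole-cell voltage clamp at -60 mV, room temperature (21–25 °C). AMPAR current evoked by 5 µM AMPA; bath also held 10 µM cyclothiazide, 50 µM D-AP5, 10 µM bicuculline, 0.5 µM TTX. Compound co-applied by fast multibarrel perfusion. DMSO 1% in all test and control solutions. Effect expressed relative to control response.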

Test [17] is filed under the species Rattus norvegicus. Description: Positive allosteric modulation of GABAR in rat hippocampal neuron assessed as potentiation of GABA-induced current response at 30 uM in presence of cyclothiazide by whole cell voltage clamp method relative to control.
In test [18] the target is T2, Glutamate NMDA receptor; Grin1/Grin2a (Rattus norvegicus). Description: Positive allosteric modulation of recombinant rat GluN1alpha/GluN2A receptor expressed in HEK293 cells assessed as potentiation of glutamate-induced current response at 30 uM at holding potential -60mV by whole cell voltage clamp method relative to control. It counts as cell-based. The gist of the method: as §2

The target in test [19] is Ionotropic glutamate receptor NMDA 1/2D (Rattus norvegicus, UniProt P35439+Q62645). Kind of test: Positive allosteric modulation of recombinant rat GluN1alpha/GluN2D receptor expressed in HEK293 cells assessed as potentiation of glutamate-induced current response at holding potential -60mV by whole cell voltage clamp method. It counts as cell-based. The gist of the method: as §2

For test [20], the target named is Glutamate NMDA receptor; Grin1/Grin2c (Rattus norvegicus, UniProt P35439+Q00961). Kind of test: Positive allosteric modulation of recombinant rat GluN1alpha/GluN2C receptor expressed in HEK293 cells assessed as potentiation of glutamate-induced current response at holding potential -60mV by whole cell voltage clamp method. It counts as cell-based. In a few lines: as §2

As a reminder, the EC50 is the concentration at which the effect is half-maximal. The Emax is the size of the effect at its maximum, as opposed to the concentration needed. As for `CC(=O)[C@H]1CC[C@H]2[C@@H]3CC=C4C[C@@H](OC(=O)CCCCC(=O)O)CC[C@]4(C)[C@H]3CC[C@]12C`, the Activity in [1] turned out to be 614%; in test [4], 134%; in test [5], 136%; in [7] it was 137%; in test [8], 75%; in [13], 138%. In addition, the Activity was 88% in test [14]; 118% in test [15]; -7% in the test filed under Rattus norvegicus [16]; -90% in the test listed under Rattus norvegicus [17]; 192% in [18]. The EC50 in [2] was 8.5 to 9.1 µM; in [10] it was 8.9 µM; in [19], 13 µM; in test [20], 10.4 µM. For the same molecule, the Emax in test [3] turned out to be 203%; in [6], 115%; in test [9], 145%; in test [11], 151%; in [12] it was 157%.
